Laboratory results reported in ChEMBL document CHEMBL1137333, “Synthesis, radiosynthesis, and biological evaluation of carbon-11 labeled 2beta-carbomethoxy-3beta-(3'-((Z)-2-haloethenyl)phenyl)nortropanes: candidate radioligands for in vivo imaging of the serotonin transporter with positron emission tomography” (J Med Chem, 2006).

Assays:
[1] = system: Cynomolgus monkey; assay: Uptake in anesthetized cynomolgus monkey occipital after 15.5 mins; assay type: ADME, organism-based, Macaca mulatta, Occipital cortex; conditions: rhesus monkey, in vivo
Summary of the method: (§1)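 Baseline microPET scan (P4 scanner) of anesthetized cynomolgus monkeys after injection of the carbon-11 labelled nortropane tracer. Two baseline studies were run per tracer. Radioactivity was followed over time in regional brain time-activity curves.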

[2] = system: Cynomolgus monkey; assay: Uptake in anesthetized cynomolgus monkey cerebellum after 35.0 mins; assay type: ADME, organism-based, Macaca mulatta; conditions: rhesus monkey, in vivo
Summary of the method: (§2)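 Baseline microPET (Concorde P4) regional brain time-activity curves in anesthetized cynomolgus monkey following injection of the [11C]-labelled tracer, with radioactivity followed over the scan.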

[3] = system: Cynomolgus monkey; assay: Uptake in anesthetized cynomolgus monkey midbrain after 15.5 mins; assay type: ADME, organism-based; conditions: in vivo; summary of the method: as §1
[4] = system: Cynomolgus monkey; assay: Uptake in anesthetized cynomolgus monkey occipital after 0.5 mins; assay type: ADME, organism-based, Occipital cortex; conditions: in vivo; summary of the method: as §1
[5] = system: Cynomolgus monkey; assay: Uptake in anesthetized cynomolgus monkey frontal after 15.5 mins; assay type: ADME, organism-based, Frontal cortex; conditions: in vivo; summary of the method: as §1
[6] = system: Cynomolgus monkey; assay: Uptake in anesthetized cynomolgus monkey thalamus after 65.0 mins; assay type: ADME, organism-based; conditions: in vivo
Summary of the method: (§3)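 Baseline microPET (Concorde P4) scan in anesthetized cynomolgus monkeys after injection of the carbon-11 labeled tracer, with no chase drug. Regional brain time-activity curves were followed over the scan. Tracer radiochemical purity and specific activity were determined by analytical HPLC at the time of injection.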

[7] = system: Cynomolgus monkey; assay: Uptake in anesthetized cynomolgus monkey medulla after 2.5 mins; assay type: ADME, organism-based, Medulla of organ; conditions: in vivo; summary of the method: as §1
[8] = system: Cynomolgus monkey; assay: Uptake in anesthetized cynomolgus monkey putamen after 27.5 mins; assay type: ADME, organism-based; conditions: in vivo; summary of the method: as §3
[9] = system: Cynomolgus monkey; assay: Uptake in anesthetized cynomolgus monkey medulla after 22.5 mins; assay type: ADME, organism-based, Medulla of organ; conditions: in vivo, 0.375 h; summary of the method: as §1
[10] = system: Cynomolgus monkey; assay: Uptake in anesthetized cynomolgus monkey frontal after 45.0 mins; assay type: ADME, organism-based, Frontal cortex; conditions: in vivo, 0.75 h; summary of the method: as §1
[11] = system: Cynomolgus monkey; assay: Uptake in anesthetized cynomolgus monkey pons after 1.5 mins; assay type: ADME, organism-based, Macaca mulatta; conditions: rhesus monkey, in vivo, 0.025 h; summary of the method: as §1
[12] = system: Cynomolgus monkey; assay: Ratio of uptake in occipital to cerebellum of anesthetized cynomolgus monkey after 85 mins; assay type: ADME, organism-based; conditions: in vivo
Summary of the method: (§4)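 Baseline microPET (Concorde P4) in anesthetized cynomolgus monkey after injection of the [11C]-labelled tracer. Regional time-activity curves were taken, and each region's uptake was divided by cerebellum uptake (low-SERT reference) at 65, 85 and 105 min postinjection.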

[13] = system: Cynomolgus monkey; assay: Ratio of uptake in pons to cerebellum of anesthetized cynomolgus monkey after 105 mins; assay type: ADME, organism-based; conditions: in vivo, 1.75 h; summary of the method: as §4
[14] = system: Cynomolgus monkey; assay: Uptake in anesthetized cynomolgus monkey medulla after 35.0 mins; assay type: ADME, organism-based, Medulla of organ; conditions: in vivo; summary of the method: as §1
[15] = system: Cynomolgus monkey; assay: Uptake in anesthetized cynomolgus monkey occipital after 85.0 mins; assay type: ADME, organism-based, Macaca mulatta, Occipital cortex; conditions: rhesus monkey, in vivo; summary of the method: as §1
[16] = system: Cynomolgus monkey; assay: Uptake in anesthetized cynomolgus monkey putamen after 3.5 mins; assay type: ADME, organism-based; conditions: in vivo; summary of the method: as §3
[17] = system: Cynomolgus monkey; assay: Uptake in anesthetized cynomolgus monkey midbrain after 6.5 mins; assay type: ADME, organism-based; conditions: in vivo; summary of the method: as §1
[18] = system: Cynomolgus monkey; assay: Uptake in anesthetized cynomolgus monkey frontal after 22.5 mins; assay type: ADME, organism-based, Frontal cortex; conditions: in vivo, 0.375 h; summary of the method: as §1
[19] = system: Cynomolgus monkey; assay: Ratio of uptake in occipital to cerebellum of anesthetized cynomolgus monkey after 65 mins; assay type: ADME, organism-based; conditions: in vivo; summary of the method: as §4
[20] = system: Cynomolgus monkey; assay: Ratio of uptake in thalamus to cerebellum of anesthetized cynomolgus monkey after 105 mins; assay type: ADME, organism-based; conditions: in vivo, 1.75 h; summary of the method: as §4
[21] = system: Cynomolgus monkey; assay: Uptake in anesthetized cynomolgus monkey medulla after 115.0 mins; assay type: ADME, organism-based, Medulla of organ; conditions: in vivo; summary of the method: as §1
[22] = system: Cynomolgus monkey; assay: Ratio of uptake in thalamus to cerebellum of anesthetized cynomolgus monkey after 85 mins; assay type: ADME, organism-based; conditions: in vivo; summary of the method: as §4
[23] = system: Cynomolgus monkey; assay: Uptake in anesthetized cynomolgus monkey caudate after 115.0 mins; assay type: ADME, organism-based, Caudate nucleus; conditions: in vivo; summary of the method: as §2
[24] = system: Cynomolgus monkey; assay: Uptake in anesthetized cynomolgus monkey midbrain after 0.5 mins; assay type: ADME, organism-based; conditions: in vivo; summary of the method: as §1
[25] = system: Cynomolgus monkey; assay: Uptake in anesthetized cynomolgus monkey caudate after 0.5 mins; assay type: ADME, organism-based, Caudate nucleus; conditions: in vivo; summary of the method: as §2
[26] = system: Cynomolgus monkey; assay: Uptake in anesthetized cynomolgus monkey cerebellum after 115.0 mins; assay type: ADME, organism-based; conditions: in vivo; summary of the method: as §2
[27] = system: Cynomolgus monkey; assay: Uptake in anesthetized cynomolgus monkey cerebellum after 2.5 mins; assay type: ADME, organism-based, Macaca mulatta; conditions: rhesus monkey, in vivo; summary of the method: as §2
[28] = system: Cynomolgus monkey; assay: Uptake in anesthetized cynomolgus monkey putamen after 85.0 mins; assay type: ADME, organism-based; conditions: in vivo; summary of the method: as §3
[29] = system: Cynomolgus monkey; assay: Uptake in anesthetized cynomolgus monkey cerebellum after 1.5 mins; assay type: ADME, organism-based; conditions: in vivo, 0.025 h; summary of the method: as §2
[30] = system: Cynomolgus monkey; assay: Uptake in anesthetized cynomolgus monkey occipital after 4.5 mins; assay type: ADME, organism-based, Occipital cortex; conditions: in vivo, 0.075 h; summary of the method: as §1
[31] = system: Cynomolgus monkey; assay: Uptake in anesthetized cynomolgus monkey medulla after 15.5 mins; assay type: ADME, organism-based, Medulla of organ; conditions: in vivo; summary of the method: as §1
[32] = system: Cynomolgus monkey; assay: Uptake in anesthetized cynomolgus monkey medulla after 75.0 mins; assay type: ADME, organism-based, Medulla of organ; conditions: in vivo, 1.25 h; summary of the method: as §1
[33] = system: Cynomolgus monkey; assay: Uptake in anesthetized cynomolgus monkey medulla after 65.0 mins; assay type: ADME, organism-based, Medulla of organ; conditions: in vivo; summary of the method: as §1
[34] = system: Cynomolgus monkey; assay: Uptake in anesthetized cynomolgus monkey medulla after 105.0 mins; assay type: ADME, organism-based, Medulla of organ; conditions: in vivo, 1.75 h; summary of the method: as §1

**Q.** Which Drug uptake [1] does the source give for `[11CH3]OC(=O)[C@@H]1C2CCC(C[C@@H]1c1cccc(/C=C/Br)c1)N2` (some centres undefined) here?
**A.** 4.55

**Q.** What about the Drug uptake [2] of the same molecule?
**A.** 5.92

**Q.** What about the Drug uptake [3] of the same molecule?
**A.** 6.32

**Q.** And the Drug uptake [4]?
**A.** 0.01

**Q.** And the Drug uptake [5]?
**A.** 3.21

**Q.** And the Drug uptake [6]?
**A.** 6.39

**Q.** What about the Drug uptake [7] of the same molecule?
**A.** 1.32

**Q.** What about the Drug uptake [8] of the same molecule?
**A.** 6.85

**Q.** And the Drug uptake [9]?
**A.** 6.96

**Q.** What about the Drug uptake [10] of the same molecule?
**A.** 3.76

**Q.** What about the Drug uptake [11] of the same molecule?
**A.** 0.34

**Q.** What about the Ratio [12] of the same molecule?
**A.** 0.9

**Q.** What about the Ratio [13] of the same molecule?
**A.** 1.8

**Q.** What about the Drug uptake [14] of the same molecule?
**A.** 7.19

**Q.** And the Drug uptake [15]?
**A.** 5.21

**Q.** And the Drug uptake [16]?
**A.** 1.96

**Q.** And the Drug uptake [17]?
**A.** 4.84

**Q.** What about the Drug uptake [18] of the same molecule?
**A.** 3.47

**Q.** And the Ratio [19]?
**A.** 0.8

**Q.** And the Ratio [20]?
**A.** 1.6

**Q.** What about the Drug uptake [21] of the same molecule?
**A.** 6.59

**Q.** And the Ratio [22]?
**A.** 1.5

**Q.** What about the Drug uptake [23] of the same molecule?
**A.** 6.42

**Q.** And the Drug uptake [24]?
**A.** 0.01

**Q.** And the Drug uptake [25]?
**A.** 0.01

**Q.** What about the Drug uptake [26] of the same molecule?
**A.** 3.76

**Q.** What about the Drug uptake [27] of the same molecule?
**A.** 1.1

**Q.** What about the Drug uptake [28] of the same molecule?
**A.** 7.16

**Q.** And the Drug uptake [29]?
**A.** 0.35

**Q.** And the Drug uptake [30]?
**A.** 2.14

**Q.** What about the Drug uptake [31] of the same molecule?
**A.** 6.52

**Q.** What about the Drug uptake [32] of the same molecule?
**A.** 7.18

**Q.** What about the Drug uptake [33] of the same molecule?
**A.** 7.11

**Q.** And the Drug uptake [34]?
**A.** 6.81
